Measured values reported in publication PMC4553108 (Xenobiotica; the fate of foreign compounds in biological …, 2015).

Experiments:
[1] = Stability of BI-94 in human plasma; format: in vitro ADME; conditions: immediately after spiking (data not shown)
[2] = target: human serum albumin (HSA)-T3 peptide (Homo sapiens, UniProt P02768); test: HSA-T3 peptide adduct formation in solution; format: in vitro ADME; conditions: deionized water, 30 min; MS/MS mass shifts +164 (A1) and +273 (A2)
[3] = Stability / recovery of BI-94 in mouse plasma; format: in vitro ADME
Method in brief: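 Mouse plasma (stored −80°C) spiked at 10 μg/mL, room temperature: undiluted, or diluted with one or nine volumes of water or 7.5 mM ammonium formate (pH 2.5). At 1, 20 and 60 min, extracted with four volumes MeOH and spun 16 000 × g for 10 min. Supernatant mixed 1:1 with 20% methanol in formate buffer. Post-extracted plasma was spiked after MeOH extraction. Analysed by LC-MS/MS, m/z 319.1→179.8; % recovery.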

NCI 60 cell line panel = conditions: read-out: average GI50; average value in the NCI 60 cell line panel; cited from earlier work
[4] = NAC adduct formation in solution; format: in vitro ADME; conditions: deionized water, 30 min, direct MS; adducts of fragments of NAC and BI-94
Method in brief: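 For structural identification, test compound (final 10 μg/mL) incubated 30 min in water with GSH or NAC, then analysed by direct LC-MS/MS and MS/MS. NAC adducts were screened by EMS-IDA-EPI (positive and negative ESI) only. GSH adducts were also screened by negative-mode precursor ion scans (m/z 254, 272) and by isotopic filtering with 1:1 GSH:[13C2,15N]-GSH.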

[5] = Stability of BI-94 in solution; format: physicochemical; conditions: for stability in solution: 10 μg/mL, up to 60 min
Balb/c mice = test: GSH and NAC adduct formation in vivo after intravenous dose to mice
[6] = Stability of BI-94 in rat plasma; format: in vitro ADME; conditions: immediately after spiking (data not shown)
[7] = GSH and NAC adduct formation in spiked mouse plasma; format: in vitro ADME
Method in brief: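 Freshly collected blank mouse blood/plasma and frozen plasma spiked at 10 μg/mL and held 5 and 20 min at room temperature. One frozen-plasma set was fortified with 9.8 μM GSH before spiking. Samples extracted with four volumes MeOH and spun at 16 000 × g for 10 min. Supernatant was mixed 1:1 with 20% methanol in 7.5 mM ammonium formate (pH 2.5). GSH/NAC adducts quantified by negative-mode LC-MS/MS MRM.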

[8] = GSH adduct formation in solution; format: in vitro ADME
[9] = Stability of BI-94 in monkey plasma; format: in vitro ADME; conditions: immediately after spiking (data not shown)
[10] = water, after 60 min of incubation

Sequence of human serum albumin (HSA)-T3 peptide (P02768 45-65 limits assumed): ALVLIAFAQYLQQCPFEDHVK

O=[N+]([O-])c1ccc(S(=O)(=O)Cc2ccccc2)c2nonc12 [BI-94, 4-(benzylsulfonyl)-7-(hydroxy(oxido)amino)-2,1,3-benzoxadiazole]
recovery from plasma [1]: < 1%
adduct formation with HSA-T3 peptide, site [2]: forms adducts with albumin at the Cys34 position
recovery from post-extracted plasma ([3]; blank plasma pre-treated with MeOH and formate buffer, after 60-min incubation): 100%
recovery from mouse plasma ([3]; immediately after spiking, plasma diluted with one or nine volumes of H2O): below detection limit
recovery from mouse plasma ([3]; immediately after spiking, undiluted mouse plasma, 10 μg/mL): below detection limit
recovery from mouse plasma ([3]; nine volume dilution with 7.5 mM NH4-formate buffer (pH 2.5)): completely recovered
recovery from mouse plasma ([3]; one volume dilution with 7.5 mM NH4-formate buffer (pH 2.5), 60 min of incubation): 10%
recovery from mouse plasma ([3]; one volume dilution with 7.5 mM NH4-formate buffer (pH 2.5), immediate): 62%
recovery from post-extracted plasma ([3]; plasma pretreated with MeOH, after 60-min incubation): 20%
recovery from post-extracted plasma ([3]; plasma pretreated with MeOH, immediately after spiking): 100%
GI50 (NCI 60 cell line panel): 22.9 µM
NAC adducts detected [4]: three NAC adducts
stability in the autosampler ([5]; 48 h in 50 % methanol in H2O reconstitution solution (data not shown)): stable
stability in solution ([5]; NaOH or various buffers at pHs 7–9, room temperature): not stable
stability in solution ([5]; water and various buffers at pHs 2.5–5, room temperature): stable
time within which all three mice died after BI-94 administration (Balb/c mice; 10 mg/kg intravenous dose, male Balb/c mice (n = 3)): ≤ 2 h
BI-94 adducts with GSH (A1 and A2) and NAC (A1 and A2) in plasma in vivo (Balb/c mice; plasma 5 and 60 min after 10 mg/kg intravenous dose to mice): detected
recovery from plasma [6]: < 1%
GSH adducts (A1 and A2) and NAC adduct (A1) in spiked plasma ([7]; blank plasma freshly collected from mice, 10 μg/mL): detected
GSH and NAC adducts in spiked plasma ([7]; frozen blank mouse plasma): none of the adducts
BI-94 depleted on incubation with GSH ([8]; NH4-formate buffer of pH 2.5, over 1 h): 14%
decrease in BI-94 peak area on incubation with GSH ([8]; PBS, within 5 min of incubation): 94.5%
GSH adducts detected ([8]; deionized water, 30 min, direct MS, adducts with a fragment of BI-94): two adducts
decrease in BI-94 peak area on incubation with GSH [8, 10]: 64%
increase in peak area of A1 and A2 GSH adducts [8, 10]: 6 fold
recovery from plasma [9]: < 1%
